Assay outcomes deposited in PubChem BioAssay by several laboratories.
EP2 modulator – EP2 receptor modulators, cAMP readout, primary screen, cell-based, HTRF cAMP, PGE2 stimulation | EP2-expressing cells, cAMP HTRF FRET, PGE2 co-stimulation | induction, % at 25 µM | 260,000 compounds, 0.83% hits | AID 940, 2007;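 active means compounds whose cAMP rise, as percent of the full-agonist control response, exceeds 60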;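 further: rat C6 glioma line stably carrying human EP2 under a CMV promoter; the protocol text gives 20 µM as final concentration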
PGE2 EP2 inh – human EP2 receptor antagonists, primary screen, TR-FRET cAMP, C6 glioma cells; C6 glioma cells expressing human EP2; cells stimulated with saturating PGE2; inhibition, % at 25 µM; 260,000 compounds, 0.52% hits;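 active means percent inhibition above 40 after rounding to a whole number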;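 further: rat C6 glioma host cells with rolipram phosphodiesterase inhibitor present; the protocol text gives 20 µM as final concentration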
PHOSPHO1 block – PubChem AID 1565; Phosphoethanolamine/phosphocholine phosphatase (Homo sapiens), Q8TCT1; recombinant PHOSPHO1, absorbance phosphatase assay; inhibition, % at 13.3 µM; 290,000 compounds, 1.1% hits; in the data active means inhibition above about 60%
HKDC1 inhibitor – HKDC1 hexokinase inhibitors, primary screen, biochemical, fluorescence, uHTS. recombinant HKDC1, G6PDH/diaphorase resazurin coupled fluorescence. AID 493160, 2011. 340,000 compounds, 0.16% hits. Q2TB90. inhibition, % at 20 µM;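 active means inhibition above about 35% when tested at 20 µM, limit read from the data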
Target sequence (Q2TB90 whole entry, looked up): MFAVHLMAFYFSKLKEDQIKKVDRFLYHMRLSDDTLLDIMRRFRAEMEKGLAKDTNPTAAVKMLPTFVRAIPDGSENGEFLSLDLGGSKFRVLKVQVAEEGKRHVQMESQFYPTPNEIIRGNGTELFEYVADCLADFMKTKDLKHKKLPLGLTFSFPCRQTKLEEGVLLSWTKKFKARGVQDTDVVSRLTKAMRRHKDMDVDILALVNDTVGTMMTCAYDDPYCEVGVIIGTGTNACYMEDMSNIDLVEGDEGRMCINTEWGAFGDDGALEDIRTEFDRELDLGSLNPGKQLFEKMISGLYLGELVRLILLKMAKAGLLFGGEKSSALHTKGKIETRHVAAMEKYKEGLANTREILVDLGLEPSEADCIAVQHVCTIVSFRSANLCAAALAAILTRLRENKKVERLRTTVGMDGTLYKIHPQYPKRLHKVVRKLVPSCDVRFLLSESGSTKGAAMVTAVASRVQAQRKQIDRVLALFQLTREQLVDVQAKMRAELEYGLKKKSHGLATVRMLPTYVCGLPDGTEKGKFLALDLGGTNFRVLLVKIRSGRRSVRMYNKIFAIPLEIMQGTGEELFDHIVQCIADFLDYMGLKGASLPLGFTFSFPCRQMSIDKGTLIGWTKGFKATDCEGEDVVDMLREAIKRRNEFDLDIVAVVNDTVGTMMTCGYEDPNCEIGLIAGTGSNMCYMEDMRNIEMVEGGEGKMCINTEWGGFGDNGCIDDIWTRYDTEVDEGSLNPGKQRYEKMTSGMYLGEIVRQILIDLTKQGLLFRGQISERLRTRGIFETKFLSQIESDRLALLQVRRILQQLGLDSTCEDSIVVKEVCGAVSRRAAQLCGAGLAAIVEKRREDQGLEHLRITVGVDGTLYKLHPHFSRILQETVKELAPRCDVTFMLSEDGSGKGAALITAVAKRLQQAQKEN
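Test system: Recombinant HKDC1 (HK5) hexokinase enzyme, produced in-house | Input: HKDC1 at 5 µg/mL | Buffer or medium: Tris pH 8.0 buffer with MgCl2, Tween-20, BSA, BME | Schedule: 90 min reaction incubation at room temperature, dark | Technique: Resazurin-to-resorufin fluorescence via G6PDH and diaphorase coupling, 525/613 nm | Controls: DMSO wells with and without enzyme mix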
Tb hexokinase – Trypanosoma brucei hexokinase 1 inhibitors, primary screen, biochemical, G6PDH-coupled NADH absorbance, MLSCN library; 220,000 compounds, 0.11% hits; recombinant TbHK1, G6PDH-coupled NADH A340; inhibition, % at 10 µM; AID 1430, 2008;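 active means inhibition of 50% or more in the single-dose primary screen; inactive means inhibition below 50%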
PfGluPho inh – PfG6PD enzyme inhibitors, primary screen, biochemical, fluorescence intensity, uHTS; glucose-6-phosphate dehydrogenase-6-phosphogluconolactonase (Plasmodium falciparum 3D7); PfGluPho enzyme, NADPH resazurin-diaphorase fluorescence; inhibition, % at 20 µM; 350,000 compounds, 0.78% hits;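 active means inhibition reaching at least a set limit at 20 µM in the primary screen, cut at about 59% in these data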
PfGluPho conf – PfG6PD inhibitors, hit retest, confirmation, biochemical, fluorescence intensity, single concentration; shares compounds with PfGluPho inh; recombinant PfGluPho, NADPH-diaphorase-resazurin fluorescence; inhibition, % at 20 µM; 2,400 compounds, 34% hits;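 active means inhibition of at least 50% at 20 µM in any single replicate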
Diaph ctr 10uM – diaphorase inhibitors and chemical oxidizers, confirmation, counter-screen for P. falciparum G6PD inhibitor project, biochemical, fluorescence intensity, 10 µM NADPH; shares compounds with PfGluPho inh; diaphorase-coupled resazurin reduction, NADPH 10 uM; inhibition, % at 20 µM; 820 compounds, 39% hits;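 active means average inhibition reaching 50% or more with the compound at 20 µM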;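 further: resorufin red fluorescence formed as diaphorase reduces resazurin using NADPH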
Diaph ctr 30uM – diaphorase inhibitors and chemical oxidizers, confirmation, counter-screen for P. falciparum G6PD inhibitor project, biochemical, fluorescence intensity, 30 µM NADPH; shares compounds with PfGluPho inh; Diaphorase/resazurin coupled assay, resorufin fluorescence; inhibition, % at 20 µM; 820 compounds, 29% hits; AID 504863, 2011;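 active means inhibition averaging 50% or more, tested at 20 µM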
A number is an active result. In the library only some 2.5% were active in any assay of this set; here they are far more common.

`CCc1nn(CC(=O)NCCCn2ccc(C)n2)c(=O)c2cc3sc(C)cc3n12` gave EP2 modulator inactive.
c1ccc2c(c1)nnn2-c1ncnc2sc3c(c12)CCCC3 was read as EP2 modulator inactive, PGE2 EP2 inh inactive, PHOSPHO1 block inactive, HKDC1 inhibitor inactive, Tb hexokinase inactive and PfGluPho inh inactive.
`c1cc(CNc2ccc(N3CCCC3)cc2)ccn1` gave EP2 modulator inactive and PGE2 EP2 inh inactive.
Screening O=C(CCl)NCCN1C(=O)S/C(=C\c2cccnc2)C1=O returned EP2 modulator inactive, PGE2 EP2 inh inactive, PHOSPHO1 block inactive, HKDC1 inhibitor inactive, Tb hexokinase inactive, PfGluPho inh 72.1, PfGluPho conf 66.4, Diaph ctr 10uM inactive and Diaph ctr 30uM inactive.
Screening COc1cccc(NC(=O)c2ccc(-c3ccc([N+](=O)[O-])cc3)o2)c1 returned EP2 modulator inactive, PGE2 EP2 inh inactive, PHOSPHO1 block inactive, HKDC1 inhibitor inactive, Tb hexokinase inactive, PfGluPho inh 63.6 and PfGluPho conf inactive.
CC(=O)Nc1cc(OC(C)=O)c2nonc2c1OC(C)=O was read as PGE2 EP2 inh inactive, PHOSPHO1 block inactive, HKDC1 inhibitor inactive, Tb hexokinase inactive, PfGluPho inh 79.6, PfGluPho conf 53.5, Diaph ctr 10uM inactive and Diaph ctr 30uM inactive.
Screening COc1ccc(C)cc1Nc1n[n+](-c2ccccc2)c(-c2c(Cl)cccc2Cl)s1 returned PHOSPHO1 block inactive, HKDC1 inhibitor inactive, PfGluPho inh 72.6 and PfGluPho conf inactive.
Screening COc1ccc(Cl)cc1NC(=O)CN(C(=O)c1ccco1)C1CCCCC1 returned EP2 modulator inactive, PGE2 EP2 inh inactive, PHOSPHO1 block inactive, HKDC1 inhibitor inactive, Tb hexokinase inactive, PfGluPho inh 62.6 and PfGluPho conf inactive.
O=S(=O)(Nc1cccc2cccnc12)c1ccccc1 was read as PHOSPHO1 block inactive, HKDC1 inhibitor inactive, PfGluPho inh 96, PfGluPho conf 52, Diaph ctr 10uM 61 and Diaph ctr 30uM inactive.
O=C(NCCNC(=O)c1ccco1)c1ccccc1 was read as EP2 modulator inactive and PGE2 EP2 inh inactive.
Screening CC(C)CCNC(=O)c1cc2c(=O)n3ccccc3nc2s1 returned PHOSPHO1 block inactive, HKDC1 inhibitor inactive and PfGluPho inh inactive.
`COc1cc(/C=N/N2CCN(C3c4ccccc4-c4ccccc43)CC2)cc(OC)c1O` gave EP2 modulator inactive, PGE2 EP2 inh inactive, PHOSPHO1 block inactive, HKDC1 inhibitor inactive, Tb hexokinase inactive, PfGluPho inh 75.8 and PfGluPho conf inactive.
COc1ccc(-c2nn(C)c3sc(C(=O)NCc4ccco4)cc23)cc1OC was read as EP2 modulator inactive, PGE2 EP2 inh inactive, PHOSPHO1 block inactive, HKDC1 inhibitor inactive, Tb hexokinase inactive and PfGluPho inh inactive.
`CC1=CC(C)(C)Nc2ccc(OC(=O)CN3C(=O)c4ccccc4C3=O)cc21` gave EP2 modulator inactive, PGE2 EP2 inh inactive, PHOSPHO1 block inactive, HKDC1 inhibitor inactive, Tb hexokinase inactive, PfGluPho inh 75.3 and PfGluPho conf inactive.
Screening COC(=O)c1cccc(S(=O)(=O)N(Cc2cccs2)Cc2cc3ccc(C)cc3[nH]c2=O)c1 returned EP2 modulator inactive and PGE2 EP2 inh inactive.
`CCCOc1cc(NCc2ccccc2)c2ncn(C(C)C)c2c1` gave HKDC1 inhibitor inactive, PfGluPho inh 77 and PfGluPho conf inactive.
`CCc1ccc(-n2nnnc2SCC(=O)Nc2ccc3c(c2)OCO3)cc1` gave EP2 modulator inactive and PGE2 EP2 inh inactive.
For O=C(Nc1ccc(Cl)cc1)c1ccc(-n2cccn2)c([N+](=O)[O-])c1 the results were EP2 modulator inactive, PGE2 EP2 inh inactive, PHOSPHO1 block inactive, HKDC1 inhibitor inactive, Tb hexokinase inactive, PfGluPho inh 70.0 and PfGluPho conf inactive.
O=C(Cn1sc2ccccc2c1=O)Nc1ccccc1 was read as PfGluPho inh 122.0, PfGluPho conf 107.5, Diaph ctr 10uM inactive and Diaph ctr 30uM inactive.
For COc1ccc(CC2=CC(=O)c3ccccc3C2=O)cc1 the results were PHOSPHO1 block inactive, HKDC1 inhibitor inactive, PfGluPho inh 85 and PfGluPho conf inactive.
`Cc1nn(CCC(=O)NC2(c3ccccc3F)CCCC2)c(C)c1C` gave EP2 modulator inactive and PGE2 EP2 inh inactive.
Screening Cc1cc([N+](=O)[O-])nn1CC(=O)N/N=C/c1ccccc1F returned EP2 modulator inactive, PGE2 EP2 inh inactive, PHOSPHO1 block inactive, HKDC1 inhibitor inactive, Tb hexokinase inactive and PfGluPho inh inactive.
For COCCNc1c(-c2cc3ccc(C)c(C)c3[nH]c2=O)nc2ccc(C)cn12 the results were EP2 modulator inactive and PGE2 EP2 inh inactive.
Screening Cc1nn(CCc2n[nH]c(=S)n2-c2ccc(F)c(Cl)c2)c(C)c1[N+](=O)[O-] returned EP2 modulator inactive, PGE2 EP2 inh inactive, PHOSPHO1 block inactive, HKDC1 inhibitor inactive, Tb hexokinase inactive and PfGluPho inh inactive.
CCn1cc(C(=O)N2CCn3c(nc(-c4ccc(OC)cc4)c3NC(C)(C)C)C2)cn1 was read as EP2 modulator inactive.
Screening Nc1nonc1-n1nnc(C(=O)N/N=C/c2cccc(Cl)c2)c1-c1cccs1 returned PHOSPHO1 block inactive, HKDC1 inhibitor inactive, PfGluPho inh 125.9, PfGluPho conf 97.6, Diaph ctr 10uM 93.5 and Diaph ctr 30uM 75.3.
Cc1nnc(N/N=C\c2ccc(-c3cccc(C(=O)O)c3)o2)n1N was read as EP2 modulator inactive, PGE2 EP2 inh inactive, PHOSPHO1 block inactive, HKDC1 inhibitor inactive, Tb hexokinase inactive, PfGluPho inh 71.0, PfGluPho conf 52.4, Diaph ctr 10uM inactive and Diaph ctr 30uM inactive.
`Oc1ccc(-c2cn3c(n2)SCC3)cc1O` gave EP2 modulator inactive, PGE2 EP2 inh inactive, PHOSPHO1 block 79.9, HKDC1 inhibitor inactive, Tb hexokinase inactive, PfGluPho inh 63.2, PfGluPho conf 89.4, Diaph ctr 10uM inactive and Diaph ctr 30uM inactive.
Screening CCCn1c(CN2CCc3c(nc(C)[nH]c3=O)C2)nc2ccccc21 returned EP2 modulator inactive and PGE2 EP2 inh inactive.
